Experimental data published in ChEMBL document CHEMBL2390920, “8-Benzamidochromen-4-one-2-carboxylic acids: potent and selective agonists for the orphan G protein-coupled receptor GPR35” (J Med Chem, 2013).

Experiments:
[1] = target: T1, G-protein coupled receptor 55 (Homo sapiens, UniProt Q9Y2T6); test: Antagonist activity at human GPR55 expressed in CHO cells assessed as inhibition of lysophosphotidylinositol-induced beta-arrestin recruitment at 10 uM preincubated for 30 mins followed by lysophosphotidylinositol induction by beta-galactosidase reporter gene assay relative to control; format: functional, cell-based
T1 sequence (Q9Y2T6 whole entry): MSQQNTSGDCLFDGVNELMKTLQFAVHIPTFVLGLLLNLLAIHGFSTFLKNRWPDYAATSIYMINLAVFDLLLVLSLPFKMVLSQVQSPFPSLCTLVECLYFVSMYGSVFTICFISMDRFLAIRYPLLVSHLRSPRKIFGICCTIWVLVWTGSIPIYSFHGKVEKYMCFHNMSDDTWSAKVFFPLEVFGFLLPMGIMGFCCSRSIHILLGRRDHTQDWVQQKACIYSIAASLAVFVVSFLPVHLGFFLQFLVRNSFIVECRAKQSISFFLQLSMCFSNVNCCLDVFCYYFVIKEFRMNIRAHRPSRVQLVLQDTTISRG
Outline: (§1)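 Human GPR55 PathHunter CHO cells were preincubated 30 min with compound, then stimulated with LPI (final 1 µM). After 90 min, detection reagent was added and luminescence read 60 min later. Screening was at 10 µM; full concentration-inhibition curves were run for selected compounds to give IC50.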

[2] = target: T1, G-protein coupled receptor 55; test: Agonist activity at human GPR55 expressed in CHO cells assessed as induction of beta-arrestin recruitment at 10 uM after 90 mins by beta-galactosidase reporter gene assay relative to lysophosphotidylinositol; format: functional, cell-based
Outline: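 Human GPR55 PathHunter CHO cells, 20000 cells/well seeded the day before, received test compound at 10 µM (final DMSO ≤1%) for 90 min. Detection reagent was then added and luminescence read after 60 min. Signal was normalized to that of 1 µM LPI.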

[3] = target: T2, G-protein coupled receptor 35 (Homo sapiens, UniProt Q9HC97); test: Agonist activity at human GPR35b expressed in CHO cells assessed as induction of beta-arrestin recruitment at 10 uM after 90 mins by beta-galactosidase reporter gene assay relative to zaprinast; format: cell-based
T2 sequence (Q9HC97 whole entry): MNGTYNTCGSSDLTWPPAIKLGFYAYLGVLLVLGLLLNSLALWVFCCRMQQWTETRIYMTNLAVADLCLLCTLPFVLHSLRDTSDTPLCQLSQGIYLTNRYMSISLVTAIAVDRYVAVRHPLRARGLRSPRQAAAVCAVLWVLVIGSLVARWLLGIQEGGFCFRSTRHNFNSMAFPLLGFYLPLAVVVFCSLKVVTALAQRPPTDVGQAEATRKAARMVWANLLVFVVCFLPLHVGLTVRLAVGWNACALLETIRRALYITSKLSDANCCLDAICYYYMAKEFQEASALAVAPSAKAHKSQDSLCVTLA
Outline: (§2)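 CHO β-arrestin-EA parental line transfected with human GPR35b, seeded at 20000 cells/well the day before. Compounds in DMSO were diluted 1:10 in medium or PBS (final DMSO ≤1%). After 90 min of incubation, detection reagent was added and luminescence measured 60 min later. Screening was at 10 µM.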

[4] = target: T2, G-protein coupled receptor 35; test: Agonist activity at human GPR35b expressed in CHO cells assessed as induction of beta-arrestin recruitment after 90 mins by beta-galactosidase reporter gene assay; format: cell-based; outline: as §2
[5] = target: G protein-coupled receptor GPR35 (Rattus norvegicus) (UniProt Q33BM1); test: Agonist activity at rat GPR35 expressed in CHO cells assessed as induction of beta-arrestin recruitment at 10 uM after 90 mins by beta-galactosidase reporter gene assay relative to zaprinast; format: cell-based
Sequence of G protein-coupled receptor GPR35 (Rattus norvegicus) (Q33BM1 as listed by the source): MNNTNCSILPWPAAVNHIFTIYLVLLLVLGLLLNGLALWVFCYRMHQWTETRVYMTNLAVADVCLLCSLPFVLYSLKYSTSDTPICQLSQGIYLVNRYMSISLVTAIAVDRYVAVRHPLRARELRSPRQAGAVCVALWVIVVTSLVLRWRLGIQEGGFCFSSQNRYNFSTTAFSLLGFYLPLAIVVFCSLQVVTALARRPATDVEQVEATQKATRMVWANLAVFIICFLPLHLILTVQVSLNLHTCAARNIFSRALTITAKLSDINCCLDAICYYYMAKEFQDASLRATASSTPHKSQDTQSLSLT
Outline: (§3)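 Rat GPR35 expressed by transfecting a parental CHO β-arrestin-EA line; cells seeded at 20000/well the day before. Compounds (final DMSO ≤1%) were incubated 90 min, followed by detection reagent and a luminescence read after 60 min.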

[6] = target: G protein-coupled receptor GPR35 (Rattus norvegicus, UniProt Q33BM1); test: Agonist activity at rat GPR35 expressed in CHO cells assessed as induction of beta-arrestin recruitment after 90 mins by beta-galactosidase reporter gene assay; format: cell-based; outline: as §3
Sequence of G protein-coupled receptor GPR35 (Q33BM1 whole entry): as the sequence (Q33BM1 as listed by the source) above

[7] = target: G-protein coupled receptor 35 (Mus musculus) (UniProt Q9ES90); test: Agonist activity at mouse GPR35 expressed in CHO cells assessed as induction of beta-arrestin recruitment at 10 uM after 90 mins by beta-galactosidase reporter gene assay relative to zaprinast; format: cell-based
Sequence of G-protein coupled receptor 35 (Mus musculus) (Q9ES90 whole entry): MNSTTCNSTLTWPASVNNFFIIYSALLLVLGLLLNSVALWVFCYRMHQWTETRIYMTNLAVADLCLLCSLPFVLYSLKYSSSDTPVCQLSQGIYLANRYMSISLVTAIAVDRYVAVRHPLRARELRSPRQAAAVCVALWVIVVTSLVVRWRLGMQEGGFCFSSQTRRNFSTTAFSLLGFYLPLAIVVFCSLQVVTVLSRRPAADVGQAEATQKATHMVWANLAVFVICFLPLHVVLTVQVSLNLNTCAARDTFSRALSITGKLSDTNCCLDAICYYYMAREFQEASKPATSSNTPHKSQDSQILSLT
Outline: (§4)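 Mouse GPR35 introduced by transfection into a CHO β-arrestin-EA line; 20000 cells/well plated the day prior. After 90 min of compound exposure (final DMSO ≤1%), detection reagent was added and luminescence read after 60 min.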

[8] = target: G-protein coupled receptor 35 (Mus musculus, UniProt Q9ES90); test: Agonist activity at mouse GPR35 expressed in CHO cells assessed as induction of beta-arrestin recruitment after 90 mins by beta-galactosidase reporter gene assay; format: cell-based; outline: as §4
Sequence of G-protein coupled receptor 35 (Mus musculus, UniProt Q9ES90) (Q9ES90 whole entry): as above

[9] = target: T2, G-protein coupled receptor 35; test: Agonist activity at human GPR35 expressed in CHO cells assessed as induction of beta-arrestin recruitment at 10 uM after 90 mins by beta-galactosidase reporter gene assay relative to zaprinast; format: cell-based
Outline: (§5)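 PathHunter enzyme-fragment complementation in CHO cells stably expressing β-arrestin-EA and tagged human GPR35, seeded at 20000 cells/well the day before. DMSO dilutions were further diluted 1:10 (final DMSO ≤1%). Cells were incubated 90 min, then detection reagent was added and luminescence read after 60 min.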

[10] = target: T2, G-protein coupled receptor 35; test: Agonist activity at human GPR35 expressed in CHO cells assessed as induction of beta-arrestin recruitment after 90 mins by beta-galactosidase reporter gene assay; format: cell-based; outline: as §5
[11] = target: T1, G-protein coupled receptor 55; test: Antagonist activity at human GPR55 expressed in CHO cells assessed as inhibition of lysophosphotidylinositol-induced beta-arrestin recruitment preincubated for 30 mins followed by lysophosphotidylinositol induction by beta-galactosidase reporter gene assay; format: functional, cell-based; outline: as §1
[12] = target: G-protein coupled receptor 35 (Mus musculus) (UniProt Q9ES90); test: Agonist activity at mouse GPR35 expressed in CHO cells assessed as induction of beta-arrestin recruitment at 10 uM after 90 mins by beta-galactosidase reporter gene assay; format: cell-based; outline: as §4
Homo sapiens = species on record: Homo sapiens; test: Selectivity ratio of IC50 for human GPR55 to EC50 for human GPR35
[13] = Stability of the compound in aceronitrile/water at pH 8 at 1.2 mM after 2 to 4 days by LC-MS analysis in presence of ammonia and ammonium acetate; format: physicochemical; conditions: buffer, pH 8, 1200 µM
Outline: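 Solution of compound at 1.20 mM in 1:1 acetonitrile/water at pH 8.0, containing ammonia ([…]) and ammonium acetate (2 mM); sample then analysed by LC-MS.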

[14] = Stability of the compound in aceronitrile/water at pH 5.5 at 1.2 mM after 4 hrs by LC-MS analysis; format: physicochemical; conditions: buffer, pH 5.5, 4 h, 1200 µM
Outline: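 Compound dissolved at 1.20 mM in 1:1 acetonitrile/water at pH 5.5 with no added acid, base or salt; sample then analysed by LC-MS.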

[15] = Stability of the compound in aceronitrile/water at pH 3.5 at 1.2 mM after 90 mins by LC-MS analysis in presence of acetic acid and ammonium acetate; format: physicochemical; conditions: buffer, pH 3.5, 1.5 h, 1200 µM
Outline: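 Compound prepared at 1.20 mM in 1:1 acetonitrile/water adjusted to pH 3.5, containing acetic acid (300 mM) and ammonium acetate (2 mM); sample then analysed by LC-MS.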

[16] = target: G protein-coupled receptor GPR35 (Rattus norvegicus) (UniProt Q33BM1); test: Agonist activity at rat GPR35 expressed in CHO cells assessed as induction of beta-arrestin recruitment at 10 uM after 90 mins by beta-galactosidase reporter gene assay; format: cell-based; outline: as §3
[17] = target: T2, G-protein coupled receptor 35; test: Agonist activity at human GPR35 expressed in CHO cells assessed as induction of beta-arrestin recruitment at 10 uM after 90 mins by beta-galactosidase reporter gene assay; format: cell-based; outline: as §5
[18] = target: T3, Aryl hydrocarbon receptor (Homo sapiens, UniProt P35869); test: Activation of AHR (unknown origin)
T3 sequence (P35869 whole entry): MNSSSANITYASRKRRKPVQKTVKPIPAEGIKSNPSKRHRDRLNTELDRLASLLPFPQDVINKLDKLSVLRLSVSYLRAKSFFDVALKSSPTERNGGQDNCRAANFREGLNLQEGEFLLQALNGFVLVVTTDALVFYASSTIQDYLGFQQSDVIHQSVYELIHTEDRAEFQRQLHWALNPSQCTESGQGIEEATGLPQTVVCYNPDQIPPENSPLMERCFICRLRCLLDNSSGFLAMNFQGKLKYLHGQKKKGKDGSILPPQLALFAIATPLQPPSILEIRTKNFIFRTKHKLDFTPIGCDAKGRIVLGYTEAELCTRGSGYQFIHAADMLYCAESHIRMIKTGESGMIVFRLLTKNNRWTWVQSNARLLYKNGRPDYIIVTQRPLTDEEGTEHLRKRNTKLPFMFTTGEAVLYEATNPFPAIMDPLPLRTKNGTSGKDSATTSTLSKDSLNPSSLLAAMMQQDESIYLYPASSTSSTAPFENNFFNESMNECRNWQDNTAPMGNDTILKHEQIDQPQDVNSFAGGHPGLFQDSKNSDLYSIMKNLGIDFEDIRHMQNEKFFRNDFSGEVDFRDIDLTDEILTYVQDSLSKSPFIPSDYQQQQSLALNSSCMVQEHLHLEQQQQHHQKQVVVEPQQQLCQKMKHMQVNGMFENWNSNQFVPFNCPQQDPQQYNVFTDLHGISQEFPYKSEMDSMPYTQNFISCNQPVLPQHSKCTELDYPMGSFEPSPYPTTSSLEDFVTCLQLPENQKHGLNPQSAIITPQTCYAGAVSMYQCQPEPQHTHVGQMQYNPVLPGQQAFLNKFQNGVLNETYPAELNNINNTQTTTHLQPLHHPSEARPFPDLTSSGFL

[19] = target: Neuronal acetylcholine receptor subunit alpha-7 (Homo sapiens, UniProt P36544); test: Inhibition of alpha7 nAChR (unknown origin)
Sequence of Neuronal acetylcholine receptor subunit alpha-7 (P36544 whole entry): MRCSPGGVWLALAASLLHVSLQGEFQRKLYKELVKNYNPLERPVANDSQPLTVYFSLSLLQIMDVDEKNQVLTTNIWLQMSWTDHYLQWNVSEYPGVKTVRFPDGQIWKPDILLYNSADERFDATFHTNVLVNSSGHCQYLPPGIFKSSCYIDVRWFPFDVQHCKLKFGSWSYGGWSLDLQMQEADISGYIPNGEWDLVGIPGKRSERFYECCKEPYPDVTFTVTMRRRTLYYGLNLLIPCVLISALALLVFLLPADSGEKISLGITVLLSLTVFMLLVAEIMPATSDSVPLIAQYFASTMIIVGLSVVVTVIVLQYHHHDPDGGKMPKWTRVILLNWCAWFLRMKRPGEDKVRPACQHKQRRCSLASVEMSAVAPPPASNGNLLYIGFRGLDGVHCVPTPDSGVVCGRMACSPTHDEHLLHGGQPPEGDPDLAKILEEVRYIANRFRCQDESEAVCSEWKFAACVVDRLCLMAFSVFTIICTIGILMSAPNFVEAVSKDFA

[20] = target: Glutamate [NMDA] receptor; test: Inhibition of NMDA receptor (unknown origin); parameters: species or system Homo sapiens
[21] = target: GABA-A receptor; agonist GABA site; test: Inhibition of GABAA receptor (unknown origin); format: protein-complex assay, Homo sapiens
[22] = Inhibition of AMPA receptor (unknown origin); parameters: species or system Homo sapiens
[23] = Inhibition of PDE (unknown origin); parameters: species or system Homo sapiens
[24] = Inhibition of chloride channel (unknown origin); parameters: species or system Homo sapiens

SMILES	inhibition [1]	Activity [2]	Emax [5]	EC50 [6]	Emax [7]	EC50 [8]	Emax [9]	EC50 [10]	Activity [12]	further results
COc1ccc(C(=O)Nc2cccc3c(=O)cc(C(=O)O)oc23)cc1	-3%	0%	85%	2160 nM	66%	5.03 µM	104%	346 nM		Emax [3]: 115%; EC50 [4]: 472 nM
COc1ccc(C(=O)Nc2cc(Br)cc3c(=O)cc(C(=O)O)oc23)cc1		0%	88%	1400 nM			121%	12.1 nM	36%	Ratio IC50/EC50 (Homo sapiens): > 1700; IC50 [11]: 21.7 µM; Emax [3]: 136%; EC50 [4]: 22.1 nM; Stability [13]: Stable; Stability [14]: Stable; Stability [15]: Stable
COc1ccc(C(=O)Nc2cc(Br)cc3c(=O)cc(C(=O)O)oc23)cn1		9%	94%	991 nM	64%	4.98 µM	117%	30.5 nM		IC50 [11]: 6.2 µM
O=C(Nc1cccc2c(=O)cc(C(=O)O)oc12)c1ccc(OCC2CC2)cc1	24%	-5%							13%	Activity [16]: 48%; Activity [17]: 10%
CCCOc1ccc(C(=O)Nc2cccc3c(=O)cc(C(=O)O)oc23)cc1	21%	10%	80%	3610 nM					13%	Activity [17]: 4%
Nc1cccc2c(=O)cc(C(=O)O)oc12	19%	-11%							4%	Activity [16]: 40%; Activity [17]: 2%
O=C(O)c1cc(=O)c2cc(Br)cc(NC(=O)c3ccc(Cl)cc3Cl)c2o1	43%	10%					110%	16.4 nM	12%	Emax [3]: 116%; EC50 [4]: 34.6 nM; Activity [16]: 32%
O=C(Nc1cccc2c(=O)cc(C(=O)O)oc12)c1ccc2ccccc2c1		6%			79%	2.99 µM	125%	4670 nM		IC50 [11]: 29.1 µM; Activity [16]: 46%

Now from value to molecule, other results behind:

inhibition [1]	Activity [2]	Emax [5]	EC50 [6]	Emax [7]	EC50 [8]	Emax [9]	EC50 [10]	Activity [12]	SMILES	further results
	4%	68%	1540 nM			115%	144 nM	27%	COc1ccc(C(=O)Nc2cc(Br)cc3c(=O)cc(C(=O)O)oc23)nc1	IC50 [11]: 8.92 µM
			8000 nM		17 µM				O=C1N/C(=N/c2ccccc2F)S/C1=C\c1ccc(C(=O)O)cc1	
			61.1 nM		1.6 µM				CCCOc1ccccc1-c1nc2nn[nH]c2c(=O)[nH]1 [ZAPRINAST]	
	10%	81%	4170 nM			120%	11.1 nM	35%	COc1ccc(C(=O)Nc2cc(Br)cc3c(=O)cc(C(=O)O)oc23)c(Cl)c1	Ratio IC50/EC50 (Homo sapiens): > 1700; IC50 [11]: 21.7 µM; Emax [3]: 129%; EC50 [4]: 14.7 nM
45%	-12%	106%	1300 nM	73%	6.4 µM	102%	425 nM		COc1ccc(C(=O)Nc2cc(Br)cc3c(=O)cc(C(=O)O)oc23)cc1OC	Emax [3]: 101%; EC50 [4]: 628 nM
44%	9%	73%	1100 nM	71%	4.95 µM	91%	1660 nM		COc1ccccc1C(=O)Nc1cc(Br)cc2c(=O)cc(C(=O)O)oc12	
			66000 nM				217000 nM		O=C(O)c1cc(=O)c2ccccc2[nH]1 [TRANSTORINE]	EC50 [18]: 300 nM; IC50 [19]: 7 µM; IC50 [20]: 15 µM; IC50 [21]: 2.9 mM; IC50 [22]: 10 µM
		104%	986 nM	102%	4.84 µM	119%	1260 nM		O=C(O)c1cc(=O)c2c(OCC(O)COc3cccc4oc(C(=O)O)cc(=O)c34)cccc2o1 [CROMOLYN SODIUM]	Ki [23]: 0.8 nM; IC50 [24]: 5 µM
31%	-6%			65%	3.59 µM	81%	1340 nM		O=C(Nc1cccc2c(=O)cc(C(=O)O)oc12)c1ccc2ccccc2n1	Activity [16]: 41%
